Legend:
[1] = test system: HFF; experiment: Cytotoxicity against human HFF cells by neutral red uptake; format: functional
Summary of the method: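 Uninfected HFF cells in 96-well plates were exposed to various drug concentrations for 7 days, then stained with neutral red.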

[2] = test system: Vaccinia virus; experiment: Antiviral activity against Vaccinia virus Copenhagen in HFF cells assessed as reduction in plaque formation; format: functional, organism-based; conditions: Orthopoxvirus vaccinia
[3] = test system: Cowpox virus; experiment: Antiviral activity against Cowpox virus Brighton in HFF cells assessed as reduction in cytopathogenicity; format: functional, organism-based
[4] = test system: Cowpox virus; experiment: Antiviral activity against Cowpox virus Brighton in HFF cells assessed as reduction in plaque formation; format: functional, organism-based

**Q.** With `Nc1ccn(C[C@@H](CO)OCP(=O)(O)O)c(=O)n1` [CIDOFOVIR] as the molecule, how does the CC50 [1] read?
**A.** Its CC50 is greater than 317 µM.

**Q.** And the EC50 [2]?
**A.** The EC50 was 20 µM.

**Q.** And the EC50 [3]?
**A.** The EC50 was 7.1 µM.

**Q.** For `CC(=O)OC[C@H]1O[C@@H](n2cc(/C=C3\C(=O)N(c4ccccc4)N=C3C)c(=O)[nH]c2=O)C[C@@H]1OC(C)=O`, which CC50 [1] is on record?
**A.** Its CC50 is greater than 252 µM.

**Q.** And the EC50 [2]?
**A.** Its EC50 is 56 µM.

**Q.** And the EC50 [3]?
**A.** The EC50 was 33.7 µM.

**Q.** What about the EC50 [4] of the same molecule?
**A.** Its EC50 is 48 µM.

— ChEMBL document CHEMBL1147827, “A pyrimidine-pyrazolone nucleoside chimera with potent in vitro anti-orthopoxvirus activity” (Bioorg Med Chem Lett, 2006)
